Compound activity from PubChem.
Only some compounds are listed: those with a hit (about 3.7% of all), similar ones and a draw of the others.
Kir21 inh: inhibitors of mouse Kir2.1 inward-rectifier potassium channel; HEK293-Kir2.1, FluxOR thallium flux fluorescence; hits give low values; B-score at 10 µM; actives 0.85% (n = 310,000); AID 1672, 2009;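 active means fluorescence ratio B-score at or below minus 3 SD of library scores, with starting-brightness B-score within 2 SD, cut at about -4.2 in these data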;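 further: channel flux triggered by added potassium and thallium sulfate stimulus; B-score of peak minus minimum fluorescence over baseline after thallium stimulus; more negative B-score means stronger Kir2.1 block with less thallium influx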
KCNK9 block: KCNK9 potassium channel inhibitors, primary screen, HEK293 cells, thallium flux; B-score at 10 µM; FluxOR thallium flux fluorescence; hits give low values; Potassium channel subfamily K member 9 (Homo sapiens), Q9NPC2; actives 1.2% (n = 310,000);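 active means ratio B-score over 3 SD below the library mean, with starting fluorescence within 5 SD of its mean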;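 further: negative B-score means less thallium flux so channel inhibition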
Target sequence (Q9NPC2 whole entry, looked up): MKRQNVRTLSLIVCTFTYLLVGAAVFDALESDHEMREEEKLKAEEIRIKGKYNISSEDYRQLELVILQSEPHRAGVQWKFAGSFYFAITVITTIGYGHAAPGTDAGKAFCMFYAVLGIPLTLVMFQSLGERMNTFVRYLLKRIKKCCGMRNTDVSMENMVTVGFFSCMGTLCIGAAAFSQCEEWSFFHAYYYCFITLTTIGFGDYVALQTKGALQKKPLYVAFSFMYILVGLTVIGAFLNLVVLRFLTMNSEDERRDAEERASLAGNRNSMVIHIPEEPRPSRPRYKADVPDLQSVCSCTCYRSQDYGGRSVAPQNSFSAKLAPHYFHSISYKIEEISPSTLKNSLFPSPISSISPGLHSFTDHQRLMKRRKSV
KCNK3 block: human KCNK3 channel inhibitors, primary screen, CHO cells, FluxOR thallium flux, B-score; actives 0.84% (n = 340,000); B-score at 10 µM; Potassium channel subfamily K member 3 (Homo sapiens), O14649; FluxOR fluorescence; hits give low values;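 active means B-score under library mean minus 4 SD, starting fluorescence ratio at most library mean plus 5 SD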;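 further: more negative B-score means stronger inhibition of thallium flux through KCNK3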
KCNQ1 inh: inhibitors of human KCNQ1 channel, primary screen, cell-based, thallium flux, high-throughput. Potassium voltage-gated channel subfamily KQT member 1 (Homo sapiens), P51787. CHO-K1 KCNQ1, FluxOR thallium flux fluorescence; hits give high values. B-score at 10 µM. actives 1.3% (n = 310,000);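 active means compounds whose thallium flux B-score, printed positive for inhibition, exceeds three library SD while starting fluorescence stays within three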;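 further: channel opened by potassium depolarization with thallium stimulus after 20 min compound exposure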
hERG protect: hERG rescue from dofetilide block, primary screen, cell-based, CHO-hERG, FluxOR thallium flux, dofetilide IC70 | Voltage-gated inwardly rectifying potassium channel KCNH2 (Homo sapiens), Q12809 | dofetilide IC70 present | activation (rescue from dofetilide block), less the hit threshold, % at 10 µM | actives 0.51% (n = 310,000) | AID 1511, 2009;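 active means activation above the mean of controls blocked by dofetilide plus 5 SD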;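 further: thallium influx through hERG after potassium depolarization seen as dye fluorescence rise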
KCNQ1 pot: potentiators or activators of KCNQ1 channel, primary screen, cell-based, thallium flux, high-throughput; Potassium voltage-gated channel subfamily KQT member 1 (Homo sapiens), P51787; B-score at 10 µM; actives 0.35% (n = 310,000); CHO-K1 KCNQ1, thallium flux FluxOR fluorescence; hits give high values;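 active means fluorescence ratio B-score, a plate-corrected score, at least three library SD, with initial intensity B-score within 5 SD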
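Test system: CHO-K1 cells stably expressing KCNQ1 / Medium: assay buffer / Also added: depolarizing K+/Tl+ stimulus, K2SO4 and Tl2SO4 each 12.5 mM in 5x stock / Incubation: 90 min dye loading and 20 min compound exposure, both at room temperature / Signal: thallium influx via FluxOR fluorescence, kinetic imaging / Evaluation: B score of baseline-normalized fluorescence ratio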
Starred values were filed as active, the others as inactive.

How did CCC(C)(C)NC(=O)C(c1cccc(OC)c1)N(C(=O)c1ccn[nH]1)c1cccc(OC)c1 (configuration not stated) do in these assays?
Kir21 inh: -1.54; KCNK9 block: inactive; KCNK3 block: inactive; KCNQ1 inh: 8*; hERG protect: -13.9; KCNQ1 pot: inactive

How did COc1ccc(C(=O)Nn2c(SCC(=O)N3CCC(C)CC3)nc3ccccc3c2=O)cc1 do in these assays?
Kir21 inh: 0.3; KCNK9 block: inactive; KCNK3 block: inactive; KCNQ1 inh: inactive; hERG protect: -10.4; KCNQ1 pot: inactive

Results for O=C(CSc1nccn1-c1ccc(Cl)cc1)NCc1ccc2c(c1)OCO2 ?
Kir21 inh: -4.48*; KCNK9 block: inactive; KCNK3 block: inactive; KCNQ1 inh: inactive; hERG protect: -2.5; KCNQ1 pot: inactive

How did Cc1onc(-c2ccccc2Cl)c1C(=O)Nc1nnc(-c2cccc([N+](=O)[O-])c2)s1 do in these assays?
Kir21 inh: 1.24; KCNK9 block: inactive; KCNK3 block: inactive; KCNQ1 inh: 11*; hERG protect: -17.3; KCNQ1 pot: inactive

What do the screens show for `O=S(=O)(Nc1ccncc1)c1cc(Cl)c(Cl)cc1Cl`?
Kir21 inh: 0.3; KCNK9 block: inactive; KCNK3 block: inactive; KCNQ1 inh: inactive; hERG protect: -5.9; KCNQ1 pot: inactive

Results for COc1ccc(O)c(C(=O)CC(=O)c2ccccc2)c1 ?
Kir21 inh: 1.33; KCNK9 block: inactive; KCNQ1 inh: inactive; hERG protect: -0.2; KCNQ1 pot: inactive

What do the screens show for `CC(C)CCN1CCN(Cc2ccc(C#CCCO)cc2)CC1CCO` (configuration not stated)?
Kir21 inh: -0.29; KCNK9 block: inactive; KCNK3 block: inactive; KCNQ1 inh: inactive; hERG protect: -12.1; KCNQ1 pot: inactive

What do the screens show for `CC1CCCN(c2nc3ccccc3nc2C(C#N)S(=O)(=O)c2cccs2)C1` (configuration not stated)?
Kir21 inh: -0.3; KCNK9 block: inactive; KCNK3 block: inactive; KCNQ1 inh: inactive; hERG protect: -5.3; KCNQ1 pot: inactive

How did CN(C)CCCN1c2ccccc2Sc2ccc(C(F)(F)F)cc21 do in these assays?
Kir21 inh: -5.13*; KCNK9 block: inactive; KCNK3 block: inactive; KCNQ1 inh: inactive; hERG protect: -14.5; KCNQ1 pot: inactive

Results for O=C(Nc1ccccc1N1CCOCC1)c1cccnc1Cl ?
Kir21 inh: 0.04; KCNK9 block: inactive; KCNK3 block: inactive; KCNQ1 inh: inactive; hERG protect: -2.6; KCNQ1 pot: inactive

Results for CCn1c(O)c(N=NC2=NC(=O)CS2)c2ccccc21 ?
Kir21 inh: 0.04; KCNK9 block: inactive; KCNK3 block: inactive; KCNQ1 inh: inactive; hERG protect: 9.1*; KCNQ1 pot: inactive

How did CC(C)C[C@@H](C(=O)O)N(Cc1cccc(CN([C@@H](CC(C)C)C(=O)O)S(C)(=O)=O)c1)S(C)(=O)=O do in these assays?
Kir21 inh: -0.25; KCNK9 block: inactive; KCNK3 block: inactive; KCNQ1 inh: inactive; hERG protect: 4.7*; KCNQ1 pot: inactive

What do the screens show for `Cc1cc(C(=O)N2CCN(C(c3ccccc3)c3ccccc3)CC2)on1`?
Kir21 inh: 0.17; KCNK9 block: inactive; KCNK3 block: inactive; KCNQ1 inh: inactive; hERG protect: -10.6; KCNQ1 pot: inactive

What do the screens show for `COc1cccc(CN2CCN(Cc3cc4ccccc4[nH]3)CC2CCO)c1` (configuration not stated)?
Kir21 inh: -1.71; KCNK9 block: inactive; KCNK3 block: inactive; KCNQ1 inh: inactive; hERG protect: -10.2; KCNQ1 pot: 13*

What do the screens show for `Cc1ccc(OCC(=O)OC(C)C(=O)NC2CCCCC2C)cc1C` (configuration not stated)?
KCNK3 block: inactive

How did CCC(=O)Nc1cccc(C2=NOC3(C2)C[C@H](C(N)=O)N(C(=O)CC#N)C3)c1 (some centres not stated) do in these assays?
Kir21 inh: -0.02; KCNK9 block: inactive; KCNK3 block: inactive; KCNQ1 inh: inactive; hERG protect: 6.2*; KCNQ1 pot: inactive

What do the screens show for `O=C(Cc1ccccc1)Nc1ncccn1`?
Kir21 inh: -1.09; KCNK9 block: inactive; KCNK3 block: inactive; KCNQ1 inh: inactive; hERG protect: -1.7; KCNQ1 pot: inactive

How did CC(C)c1nc(SCC(=O)Nc2ccc([N+](=O)[O-])cc2Br)n[nH]1 do in these assays?
Kir21 inh: -1.53; KCNK9 block: inactive; KCNK3 block: inactive; KCNQ1 inh: inactive; hERG protect: 8.6*; KCNQ1 pot: inactive

Results for CCOC(=O)N1CCC(NC(=O)CSc2cc(=O)n(CC)c3ccccc23)CC1 ?
Kir21 inh: -0.9; KCNK9 block: -7.06*; KCNK3 block: inactive; KCNQ1 inh: inactive; hERG protect: -7.6; KCNQ1 pot: inactive

Results for O=C(CN1CCN(S(=O)(=O)c2ccc(Cl)cc2)CC1)c1ccc(O)c(O)c1 ?
Kir21 inh: -1.64; KCNK9 block: inactive; KCNK3 block: inactive; KCNQ1 inh: inactive; hERG protect: -6.0; KCNQ1 pot: inactive

What do the screens show for `COc1ccccc1OCC(=O)Nc1nc(C)c(C)s1`?
Kir21 inh: 0.13; KCNK9 block: inactive; KCNK3 block: inactive; KCNQ1 inh: inactive; hERG protect: -4.3; KCNQ1 pot: inactive

Results for CCOC(=O)c1cnc2ccc(OCC)cc2c1NCc1ccccc1OC ?
Kir21 inh: 0.95; KCNK9 block: inactive; KCNK3 block: inactive; KCNQ1 inh: inactive; hERG protect: -5.0; KCNQ1 pot: inactive

Results for COc1ccc(S(=O)(=O)N2CC(C)N(C(=O)N(C)C)C2C)cc1 (configuration not stated) ?
Kir21 inh: 0.76; KCNK9 block: inactive; KCNK3 block: inactive; KCNQ1 inh: inactive; hERG protect: -2.0; KCNQ1 pot: inactive

How did CC(=O)NC(CC(=O)OCC(=O)Nc1ccc2c(c1)OCO2)c1ccccc1 (configuration not stated) do in these assays?
Kir21 inh: 1.81; KCNK9 block: inactive; KCNK3 block: inactive; KCNQ1 inh: inactive; hERG protect: -5.3; KCNQ1 pot: inactive

What do the screens show for `COc1ccc(Nc2nc3ccccc3nc2-n2nc(C)cc2C)cc1`?
Kir21 inh: -0.04; KCNK9 block: -7.17*; KCNK3 block: inactive; KCNQ1 inh: inactive; hERG protect: -7.6; KCNQ1 pot: inactive

What do the screens show for `CCCCCNC(=O)C(C#N)c1nc2ccccc2nc1N1CCCC1` (configuration not stated)?
Kir21 inh: -1.96; KCNK9 block: inactive; KCNK3 block: inactive; KCNQ1 inh: 7*; hERG protect: -13.4; KCNQ1 pot: inactive
